Laboratory results as given in ChEMBL document CHEMBL1148520, “5-(Dimethoxymethyl)-2'-deoxyuridine: a novel gem diether nucleoside with anti-orthopoxvirus activity” (J Med Chem, 2006).

What was measured:
Vaccinia virus = assay: Antiviral activity against vaccinia virus Copenhagen assessed as plaque reduction in HFF cells; type: functional, organism-based; conditions: Orthopoxvirus vaccinia
HFF = assay: Cytotoxicity against HFF cell line by neutral red toxicity assay; type: functional; conditions: Homo sapiens
How it was run: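 Confluent uninfected HFF monolayers exposed to various drug concentrations for 7 days at 37 °C. Viability read by neutral red uptake. CC50 is the concentration reducing neutral red uptake by 50%.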

Cowpox virus [1] = assay: Antiviral activity against cowpox virus Brighton by plaque reduction in HFF cells; type: functional, organism-based
Cowpox virus [2] = assay: Antiviral activity against cowpox virus Brighton measured as cytopathogenicity in HFF cells; type: functional, organism-based

Structure (SMILES) | EC50 (Vaccinia virus) [µM] | CC50 (HFF) [µM] | EC50 (Cowpox virus [1]) [µM] | EC50 (Cowpox virus [2]) [µM]
CCOC(OCC)c1cn(C2C[C@H](OC(C)=O)[C@@H](COC(C)=O)O2)c(=O)[nH]c1=O (stereo not given in full) | 79 | > 300 | 25.8 | 52.4
COC(OC)c1cnc(O)nc1O |  | > 300 |  | > 300
CC(=O)OC[C@H]1OC(n2cc(C3OCCCO3)c(=O)[nH]c2=O)C[C@@H]1OC(C)=O (stereo not given in full) |  | > 300 |  | > 300
CC(=O)OC[C@H]1OC(n2cc(C=O)c(=O)[nH]c2=O)C[C@@H]1OC(C)=O (stereo not given in full) |  | > 300 |  | > 300
COC(OC)c1cn(C2C[C@H](OC(C)=O)[C@@H](COC(C)=O)O2)c(=O)[nH]c1=O (stereo not given in full) |  | > 300 |  | > 300
COC(OC)c1cn(C2C[C@H](O)[C@@H](CO)O2)c(=O)[nH]c1=O (stereo not given in full) | 9 | > 300 | 7.4 | 11.7
O=Cc1cn([C@H]2C[C@H](O)[C@@H](CO)O2)c(=O)[nH]c1=O |  | > 300 |  | > 300
CC(=O)OC[C@H]1OC(n2cc(C3OCCO3)c(=O)[nH]c2=O)C[C@@H]1OC(C)=O (stereo not given in full) |  | > 300 |  | > 300
CCOC(OCC)c1cn(C2C[C@H](O)[C@@H](CO)O2)c(=O)[nH]c1=O (stereo not given in full) |  | > 300 |  | > 60
O=c1[nH]c(=O)n(C2CC(O)[C@@H](CO)O2)cc1C1OCCO1 (single isomer, unassigned) |  | > 300 |  | > 300
O=c1[nH]c(=O)n(C2CC(O)[C@@H](CO)O2)cc1C1OCCCO1 (single isomer, unassigned) |  | > 300 |  | > 300
Nc1ccn(C[C@@H](CO)OCP(=O)(O)O)c(=O)n1 [CIDOFOVIR] | 9 | > 300 | 9 | 8.3
